Bioassay records as filed in PubChem BioAssay.
Diaphorase inh: inhibits diaphorase or chemically oxidizes, flagging diaphorase assay artifacts. diaphorase resazurin-to-resorufin fluorescence, NADH, 16 min; bacterial (C. kluyveri) enzyme, not human. 190,000 compounds, 0.69% hits. inhibition, % at 20 µM;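 active = primary screen inhibition at 20 µM above a set limit, cut at about 50% in these data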;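 note: plate controls were DMSO with full reaction for no effect and wells lacking NADH for full effect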
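controls = No-NADH positive control and DMSO neutral control | system = Clostridium kluyveri diaphorase enzyme | timing = reaction incubation of 16 min at room temperature | signal = resorufin fluorescence 544/590 nm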
DTT redox prof: compounds producing H2O2 with reducing agent – biochemical, NIH compound library profiling, artefact control for MLSCN library redox annotation, primary screen; 200,000 compounds, 0.03% hits; DTT-dependent redox cycling H2O2, phenol red/HRP absorbance; 100% = 100 µM peroxide control, 0% = buffer; activation, % at 10 µM;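 active = activation of at least 50% relative to the plate's high and low controls in the primary single-dose screen; inactive = activation below 50%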;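 note: compound incubated with DTT at 0.8 mM final as the reducing agent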
Diaphorase act: counter-screen for diaphorase-based assays: diaphorase activators and chemical reducers; Diaphorase/resazurin coupled assay, resorufin fluorescence, 16 min; active compounds read high; 1 = vehicle wells, 0 = NADH-free wells; activation factor at 20 µM; 190,000 compounds, 0.005% hits;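 active = diaphorase activity raised at least twofold by the compound at 20 µM; inactive = activation factor below 2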
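Material: Purified diaphorase enzyme from Clostridium kluyveri | Buffer or medium: 50 mM HEPES pH 7.4 with 4.542 mM MgCl2, 0.005% Tween 20 | Times: 16 min enzyme reaction, ambient temperature | Signal: Red resorufin fluorescence at 544/590 nm excitation/emission | Measure: Increased resorufin signal from activators or reducing compounds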
PMI activator: increases human mannose-6-phosphate isomerase activity | AID 1214 | 190,000 compounds, 0.005% hits | activation factor at 20 µM | P34949 | purified human PMI, coupled resazurin fluorescence, 20 min; active compounds read high; 1 = vehicle control, 0 substrate-free wells;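 active = activation factor of 2 or more at 20 µM, relative to plate controls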
Target sequence (P34949 whole entry, looked up): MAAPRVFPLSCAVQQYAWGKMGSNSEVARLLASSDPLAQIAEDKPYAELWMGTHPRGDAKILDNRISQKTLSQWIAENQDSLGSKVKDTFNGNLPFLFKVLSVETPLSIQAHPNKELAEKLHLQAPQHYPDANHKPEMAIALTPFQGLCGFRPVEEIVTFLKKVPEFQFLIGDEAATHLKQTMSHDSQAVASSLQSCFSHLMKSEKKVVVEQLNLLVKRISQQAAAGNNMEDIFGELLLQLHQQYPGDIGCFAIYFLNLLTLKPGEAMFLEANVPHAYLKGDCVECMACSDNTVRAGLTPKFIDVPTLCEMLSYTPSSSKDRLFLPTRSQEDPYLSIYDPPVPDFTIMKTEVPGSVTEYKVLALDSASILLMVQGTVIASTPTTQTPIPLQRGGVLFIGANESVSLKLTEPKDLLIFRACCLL
PMI act hi M6P: activators of human phosphomannose isomerase at near-saturating mannose 6-phosphate; 190,000 compounds, 0.34% hits; AID 1216; activation factor at 20 µM; P34949; coupled PMI enzyme assay, resazurin fluorescence, 20 min; active compounds read high; 1 = untreated enzyme, 0 = substrate-free blank;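 active = activation factor of 2 or more at 20 µM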
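assay system = human phosphomannose isomerase with PGI, G6PDH, diaphorase coupling enzymes | quantity = 15 ng/mL PMI | incubation = enzyme reaction with compound 20 min at room temperature | medium = HEPES pH 7.4 buffer with MgCl2 and Tween-20 | compound dosing = one concentration, 20 µM, in 1% DMSO | measured by = Diaphorase-driven resazurin-to-resorufin fluorescence, excitation 544, emission 590 nm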
G6PDH CS: L. mesenteroides G6PDH inhibition counter-screen | Purified L. mesenteroides G6PDH, diaphorase/resazurin coupled fluorescence, 45 min | inhibition, % at 5 µM | 200,000 compounds, 0.12% hits | AID 1020; in the data active = inhibition above about 50%
* = called active by the depositor; . = no result shown. This is a sample that favours compounds with a hit; in the whole collection about 1.1% have one here.

SMILES	Diaphorase inh	DTT redox prof	Diaphorase act	PMI activator	PMI act hi M6P	G6PDH CS
COc1ccc(-c2ncncc2-c2csc(C)n2)c(O)c1OC	0.7	0.1	1	1	1	0.4
Cc1ccc(C2=NN(S(=O)(=O)c3ccccc3)C(c3ccccc3O)C2)cc1 (stereo unspecified)	22.4	0.1	0.8	0.9	0.9	1.4
Cc1ccc(OCCOc2ccc(Br)cc2)c([N+](=O)[O-])n1	15.6	-0.1	0.8	0.9	0.9	5.4
O=C(NCCN1C(=O)S/C(=C\c2ccc(F)cc2)C1=O)c1cccc(S(=O)(=O)N2CCOCC2)c1	2.9	0.1	1	0.9	1.1	8.0
O=C1C2C3C=CC(C3)C2C(=O)N1CCC(=O)N1CCc2ccccc21 (stereo unspecified)	10.7	-3.8	0.9	1	1	9.8
O=C(O)CC12CC3CC(C1)CC(n1cncn1)(C3)C2	-1.7	-0.3	1	1.1	1.1	1.1
Oc1ccc(/C=N/n2c(-c3ccco3)csc2=Nc2cccnc2)c(O)c1	11.5	0.0	0.9	1	1.1	0.3
Cc1nn2c(COc3ccc(NC(=O)c4ccccc4Cl)cc3)nnc2c2ccccc12	8.0	-0.5	0.9	1	1	-2.0
CCOc1ccc(NC(=O)Nc2ccc3nsnc3c2)cc1	17.7	0.0	0.8	0.9	0.7	4.9
CCC1CCCCN1c1nc2c(C=O)c(C)nn2c2ccccc12 (stereo unspecified)	67.6*	-0.1	0.3	0.9	0.8	-23.7
COc1ccc(-c2cc(=O)c(C(=O)c3ccc(C)cc3)n[nH]2)cc1	-0.6	-2.1	1	1.1	1	11.6
Cc1ccc2c(c1)nnn2C1CCN(C(=O)NCc2ccccc2)CC1	-17.4	-0.5	1.2	1.1	1.1	10.6
N#CC(Sc1ccccn1)c1ccc(Cl)cc1 (stereo unspecified)	11.3	-1.5	0.9	1	1	1.3
O=C(/C(=N/N=C/c1ccc(O)c(O)c1)c1ccccc1)c1ccccc1	51.3*	0.3	0.5	0.7	0.8	-5.4
O=C1NC(c2ccccc2)Nc2c1sc(=S)n2-c1ccccc1 (stereo unspecified)	19.4	-1.0	0.8	1.7	2.2*	7.4
OCCSc1nc(N2CCOCC2)nc(N2CCOCC2)n1	10.1	-0.9	0.9	1	1	1.9
Cc1ccc(-n2nc3ccc(NC(=O)/C=C/c4ccco4)cc3n2)cc1	13.7	0.3	0.9	1	1	1.5
Cc1nn(CCC(=O)NNC(=S)Nc2ccc([N+](=O)[O-])cc2)c(C)c1[N+](=O)[O-]	85.6*	0.3	0.1	0.9	0.9	1.5
COc1ccccc1NC(=S)Nc1cccc2cnccc12	64.9*	0.3	0.4	0.3	0.4	-6.5
CCCN(CC(=O)Nc1ccc(F)c(F)c1F)CC(=O)Nc1c(Cl)cccc1Cl	4.5	0.3	1	1	1	-5.2
O=C(c1ccc(S(=O)(=O)N2CCC(c3nc4ccccc4[nH]3)CC2)cc1)N1CCOCC1	64.5*	0.4	0.4	0.8	0.9	-2.1
CCOc1ccc(C2NC(=O)c3sc(=S)n(-c4ccccc4)c3N2)cc1 (stereo unspecified)	-7.9	0.2	1.1	1.7	2.3*	-2.1
S=c1[nH]c(-c2ccccc2)cs1	18.8	0.7	0.8	1.6	2.1*	-1.3
CC1Nc2nc(N(C)C)[nH]c(=O)c2NC1C (stereo unspecified)	6.9	-0.2	0.9	1.8	2.7*	3.8
COCCN=c1scc(-c2ccco2)n1/N=C/c1ccc(O)c(O)c1O	79.7*	-1.9	0.2	0.3	0.5	16.2
Cc1ccc(C(=O)NC(=S)NNC(=O)CC#N)cc1	57.4*	-0.3	0.4	0.9	1	8.8
COc1ccc(Cn2c(S(=O)(=O)CC(N)=O)nc3ccccc32)cc1[N+](=O)[O-]	18.1	0.3	0.8	0.8	0.8	17.0
CC(C)N=c1scc(-c2ccco2)n1/N=C/c1ccc(O)c(O)c1	59.2*	-9.0	0.4	0.4	0.8	14.5
COc1cc(/C=C(\C#N)c2nc3ccccc3[nH]2)cc(OC)c1O	50.6*	-0.4	0.5	0.9	0.7	9.3
O=C(Cc1ccccc1)Nc1ccc(SC(F)F)cc1	6.8	0.2	0.9	0.8	1	0.2
